Measured values pooled from the literature.
Compare with care: the assays were run in different laboratories.
Target: Homeodomain-interacting protein kinase 4 (HIPK4, Homo sapiens, UniProt Q8NE63)
Observed: enzyme activity
Mode: inhibitor
Residues used in one study (Q8NE63 1-616): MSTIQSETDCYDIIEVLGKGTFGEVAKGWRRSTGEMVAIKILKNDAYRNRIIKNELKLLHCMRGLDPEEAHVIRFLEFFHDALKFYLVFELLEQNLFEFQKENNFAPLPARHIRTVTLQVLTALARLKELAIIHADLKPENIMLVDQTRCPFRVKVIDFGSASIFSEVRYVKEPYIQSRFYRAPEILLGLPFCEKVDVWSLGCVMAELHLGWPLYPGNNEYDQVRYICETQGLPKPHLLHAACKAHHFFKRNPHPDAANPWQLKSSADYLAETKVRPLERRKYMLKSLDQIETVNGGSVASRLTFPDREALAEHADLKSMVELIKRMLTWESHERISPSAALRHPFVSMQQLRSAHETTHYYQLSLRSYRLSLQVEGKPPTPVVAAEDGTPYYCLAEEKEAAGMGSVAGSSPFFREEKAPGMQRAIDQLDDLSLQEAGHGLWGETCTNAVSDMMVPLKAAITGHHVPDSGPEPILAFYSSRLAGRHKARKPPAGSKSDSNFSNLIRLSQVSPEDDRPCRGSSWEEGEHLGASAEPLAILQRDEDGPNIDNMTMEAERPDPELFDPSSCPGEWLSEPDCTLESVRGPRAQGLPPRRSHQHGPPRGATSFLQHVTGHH

Structure (SMILES)	technique	concentration	remaining activity
CC(C)(C)c1nc2c(s1)c1nc(N)ncc1c1ccc(NS(=O)(=O)c3c(F)cccc3F)c(F)c12	radiometric	1 µM	82%
Cc1sc(C(=O)NC2COC2)cc1-n1cc(NC(=O)Nc2c(F)cccc2Cl)cn1		10 µM	98.4%
O=C(O)c1ccc2c(c1)nc(Nc1ccccc1)c1ccncc12	radiometric	1 µM	-2%
CC(C)(C)c1nc(-c2cccc(NS(=O)(=O)c3c(F)cccc3F)c2F)c(-c2ccnc(N)n2)s1	radiometric	1 µM	37%
O=C(O)c1ccc2c(c1)nc(NCc1ccccc1)c1ncncc12	radiometric	1 µM	63%
CC(C)(O)[C@H]1CC[C@H](Nc2ccc3ncc(-c4cccc(C(F)(F)F)c4)n3n2)CC1		1 µM	23.6%
Cc1ccc(C(=O)Nc2ccc(CN3CCN(C)CC3)c(C(F)(F)F)c2)cc1C#Cc1cnc2cccnn12		23.5 nM	71%
O=C(Nc1cnn(-c2csc(C(=O)NC3COC3)c2)c1)Nc1ccccc1Cl		5 µM	100%
O=C(O)c1ccc2c(c1)nc(NCCc1ccccc1)c1ncncc12	radiometric	1 µM	29%
COc1cc(Cl)c(C(=O)N[C@@H](CN[C@H]2CC[C@@H](N)CC2)Cc2ccc(C#N)cc2)cc1-c1ccc(CN[C@H](C)c2ccc(C)cc2)o1		1 µM	90%
